Data set [1] deals with HaCaT. Nature of the data set: Cytotoxicity against human HaCaT cells at 10 uM after 48 hrs by MTT assay relative to control. The class given is cell-based. An outline of the steps: (§1)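 Cells cultured in DMEM with 10% FBS at 37 °C, 5% CO2. 2×10^4 cells seeded per well, exposed to 1 or 10 μM compound for 24, 48 and 72 h. MTT (0.5 mg/mL, phenol red-free DMEM) 3 h at 37 °C; formazan dissolved in acidic isopropanol. A570–A630 read; viability = test/control absorbance. Quadruplicate wells, three independent experiments.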

The subject of data set [2] is HaCaT. Description: Cytotoxicity against human HaCaT cells assessed as reduction in cell viability at 1 uM after 24 hrs by MTT assay relative to control. The class given is cell-based. An outline of the steps:
as §1

In data set [3] the test system is HaCaT. Description: Cytotoxicity against human HaCaT cells assessed as reduction in cell viability at 10 uM after 24 hrs by MTT assay relative to control. The class given is cell-based. The method, boiled down: as §1
In data set [4] the test system is HaCaT. Nature of the data set: Cytotoxicity against human HaCaT cells at 1 to 10 uM after 72 hrs by MTT assay. The class given is cell-based. An outline of the steps:
as §1

For data set [5], the system named is NCI-H1299. Description: Cytotoxicity against human NCI-H1299 cells at 10 uM after 72 hrs by MTT assay relative to control. The class given is functional. The method, boiled down: as §1
The test system of data set [6] is NCI-H1299. Description: Cytotoxicity against human NCI-H1299 cells at 1 uM after 72 hrs by MTT assay relative to control. The class given is functional. An outline of the steps: as §1
Data set [7] has as its system HaCaT. Description: Cytotoxicity against human HaCaT cells at 10 uM after 24 to 72 hrs by MTT assay. The class given is cell-based. An outline of the steps: as §1
For a further data set, the system named is A-431. Nature of the data set: Cytotoxicity against human A431 cells after 72 hrs by MTT assay. The class given is functional, cell-based. Conditions: A-431, 72 h. The method, boiled down:
as §1

Activity calls are given as the source filed them. No cut-off for these calls is given here.

As for `C=C1CC[C@H]2[C@](C)(CCC=C(C)C)[C@H](O)CC[C@]2(C)[C@@H]1C[C@]1(C(=O)OC)OC(C)=C(C)C1=O`, the Activity result is on record as “Toxic” in the data set with HaCaT [1], “Non-Toxic” in the data set with HaCaT [2], “Non-Toxic” in the data set on HaCaT [3] and “Non-Toxic” in the data set on HaCaT [4]. Moreover, the outcome with NCI-H1299 [5] and with NCI-H1299 [6] was inactive.

In the case of `C=C1CC[C@H]2[C@](C)(CCC=C(C)C)[C@H](O)CC[C@]2(C)[C@@H]1Cc1c(O)c(C)c(C)oc1=O`, in the data set with HaCaT [7], the Activity entry is recorded as “Toxic”.

Take `C=C1CC[C@H]2[C@](C)(CCC=C(C)C)[C@H](O)CC[C@]2(C)[C@@H]1C[C@@]1(C(=O)OC)OC(C)=C(C)C1=O`: the Activity entry in the data set on HaCaT [1] is “Toxic”; with HaCaT [2] it was 40%; in the data set on HaCaT [3], 37%; with HaCaT [4], “Non-Toxic”; in the data set with NCI-H1299 [5] it was 26%; with NCI-H1299 [6], 22%. Also, the IC50 with A-431 was 1 µM.
